Test results as given in ChEMBL document CHEMBL4266038, “Total Synthesis of Xanthoangelol B and Its Various Fragments: Toward Inhibition of Virulence Factor Production of Staphylococcus aureus” (J Med Chem, 2018).
Active and inactive are the calls of the source. No cut-off for these calls is given here.

Legend:
[1] = tested on: Staphylococcus aureus subsp. aureus USA300; assay: Inhibition of methicillin-resistant Staphylococcus aureus USA300 SaeRS assessed as reduction in alpha-hemolysin mediated hemolysis of human erythrocytes at 8 uM after 8 hrs by ELISA
Method in brief: (§1)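 Overnight cultures of wild-type USA300 or the saeS mutant were diluted 1:100 in TSB and grown to OD600 = 1. Cells at 5x10^5/ml were grown with compound for 8 h at 37 °C, 250 rpm. Supernatants were mixed 1:1 with 5% DPBS-washed human RBC for 30 min, then centrifuged, and hemolysis was read at OD540. Experiments were run in triplicate.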

[2] = tested on: Staphylococcus aureus subsp. aureus USA300; assay: Inhibition of methicillin-resistant Staphylococcus aureus USA300 SaeRS assessed as reduction in alpha-hemolysin mediated hemolysis of human erythrocytes at 4 uM after 8 hrs by ELISA; method in brief: as §1
[3] = tested on: Staphylococcus aureus subsp. aureus USA300; assay: Inhibition of methicillin-resistant Staphylococcus aureus USA300 SaeRS Tn551 deletion mutant assessed as reduction in alpha-hemolysin mediated hemolysis of human erythrocytes at 15 uM after 8 hrs by ELISA relative to control; method in brief: as §1
[4] = tested on: Staphylococcus aureus subsp. aureus USA300; assay: Inhibition of methicillin-resistant Staphylococcus aureus USA300 SaeRS Tn551 deletion mutant assessed as reduction in alpha-hemolysin mediated hemolysis of human erythrocytes at 8 uM after 8 hrs by ELISA relative to control; method in brief: as §1

Row | SMILES | inhibition [1] | inhibition [2] | inhibition [3] | inhibition [4]
1 | C=C(C)C(O)CC/C(C)=C/Cc1c(O)ccc(C(=O)CC(O)c2ccc(O)cc2)c1O (stereo unspecified) | Active | Active | 87.4% | 
2 | C=C(C)C(O)CC/C(C)=C/Cc1c(O)ccc(C(=O)/C=C/c2ccc(O)cc2)c1O (stereo unspecified) [XANTHOANGELOL B] | Active | Active |  | 86.9%
